The source of these data is ChEMBL document CHEMBL1156199, “Synthesis of new acridone derivatives, inhibitors of NS3 helicase, which efficiently and specifically inhibit subgenomic HCV replication” (J Med Chem, 2010).

Data set [1] can be described thus: Cytotoxicity against human HuH7 cells after3 days by XTT assay. On the technique in general: Formazan colour is commonly taken as a measure of viable cells.
Data set [2] is described as follows: Therapeutic index, ratio of CC50 for human HuH7 cells to EC50 for HCV 1b. In kind it is cell-based, Huh-7. Particulars: read-out: Ratio CC50/EC50. The procedure, abridged:
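Therapeutic index calculated as CC50 (XTT, replicon-bearing Huh-7 cells) divided by EC50 (luminescence replicon assay, genotype 1b).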

Data set [3] relates to Hepatitis C virus. Put plainly: Antiviral activity against HCV 1b infected in human HuH7 cells assessed as inhibition of viral RNA replication after 4 days by replicon assay. In kind it is functional, organism-based, Hepacivirus hominis. Particulars: genotype 1b, Huh-7, 96 h. Put shortly: (§1)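 Huh-7 cells carrying genotype 1b subgenomic replicon; compounds in DMSO tested from 1 to 200 μM or 1 μM to 1 mM depending on solubility; luminescence-based replicon RNA amplification assay; EC50 = concentration reducing luminescence by 50%.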
(In general: In antiviral work, replicon cells carry a viral genome segment that copies itself.)

Data set [4] relates to NS3 helicase (Hepatitis C virus genotype 1a). Put plainly: Inhibition of HCV 1a NS3 helicase by fluorimetry.
Data set [5] concerns Nucleic Acid. Kind of data set: Binding affinity to HCV dsRNA assessed as inhibition of ethidium bromide RNA intercalation by gel migration retardation assay. The conditions noted are these: Hepacivirus hominis. In kind it is nucleic-acid assay. The procedure, abridged: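 dsRNA gel migration retardation assay: compound incubated with dsRNA, ethidium bromide staining; intercalation read as partial or total disappearance of the dsRNA band; DMSO and epidoxorubicin controls.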

Data set [6] has as its system Nucleic Acid. Put plainly: Binding affinity to […] assessed as inhibition of ethidium bromide DNA intercalation at 100 uM by gel migration retardation assay. In kind it is nucleic-acid assay. Particulars: Hepacivirus hominis. The procedure, abridged:
(§2)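 dsNA gel migration retardation assay on dsDNA: compound (100 or 500 μM) incubated with dsDNA, ethidium bromide staining; intercalation read as partial or total loss of the dsDNA band; DMSO as negative and epidoxorubicin as positive control.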

For data set [7], the system named is Nucleic Acid. Put plainly: Binding affinity to […] assessed as inhibition of ethidium bromide DNA intercalation by gel migration retardation assay. It is filed as nucleic-acid assay. Particulars: Hepacivirus hominis. The procedure, abridged: as §2
Data set [8] relates to Hepatitis C virus. Kind of data set: Antiviral activity against HCV 1b infected in human HuH7 cells assessed as inhibition of viral RNA replication at 5.8 uM after 4 days by replicon assay. It is filed as functional, Hepacivirus hominis. The conditions noted are these: genotype 1b, Huh-7, 96 h. The procedure, abridged: as §1
Data set [9] in a line: Inhibition of HCV NS3 helicase in presence of 2.5 mM ATP. Details: species or system Hepacivirus hominis.
Data set [10] can be described thus: Inhibition of HCV NS3 helicase in presence of 1.5 mM ATP. The arrangement: species or system Hepacivirus hominis.
Data set [11] can be described thus: Inhibition of HCV NS3 helicase in presence of 0.5 mM ATP. Details: species or system Hepacivirus hominis.
Data set [12] is described as follows: Inhibition of HCV 3a NS3 helicase by fluorimetry. Details: species or system Hepatitis C virus subtype 3a. The procedure, abridged:
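Fluorometric helicase unwinding assay with a dsDNA substrate at 37 °C; NS3 helicase domain (genotype […], from patient-derived RNA) expressed in baculovirus and purified from insect cells, used at 50 nM; IC50 = concentration reducing helicase activity by 50%, relative to DMSO control.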

In data set [13] the test system is Hepatitis C virus. Kind of data set: Antiviral activity against HCV 1b infected in human HuH7 cells assessed as inhibition of viral RNA replication at 10 uM after 4 days by replicon assay. In kind it is functional, Hepacivirus hominis. The conditions noted are these: genotype 1b, Huh-7, 168 h, in the assay text read “after 7 days” for “after 4 days”. Put shortly:
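Huh-7 cells with genotype 1b subgenomic replicon seeded at 4 × 10⁵ per dish in DMEM, grown 7 days with 0, 1, 10 or 100 μM compound; 5 μg total RNA reverse transcribed (3UTR, oligo(dT)15, random hexamer primers), equal cDNA used for real-time PCR (45 cycles, 56 °C annealing) to quantify replicon RNA.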

For data set [14], the system named is Hepatitis C virus. Kind of data set: Antiviral activity against HCV 1b infected in mutant human HuH7 cells assessed as inhibition of viral RNA replication after 4 days by replicon assay. It is filed as functional, organism-based, Hepacivirus hominis. The conditions noted are these: genotype 1b, Huh-7, 96 h.
Data set [15] concerns Hepatitis C virus. Put plainly: Antiviral activity against HCV 1b infected in human HuH7 cells assessed as inhibition of viral RNA replication at 2.7 uM after 4 days by replicon assay. The conditions noted are these: genotype 1b, Huh-7, 96 h. It is filed as functional, Hepacivirus hominis. The procedure, abridged:
as §1

Activity calls are given as the source filed them. No cut-off for these calls is given here.

The term CC50 denotes the concentration that lowers cell viability or growth by half. Low readings indicate harm at low concentration, high ones better tolerance by the cells. Consider `[N-]=[N+]=N[C@]1(CO)O[C@@H](n2ccc(N)nc2=O)[C@H](O)[C@@H]1O` [4'-AZIDOCYTIDINE], for which the CC50 at 72 h in data set [1] is over 200 µM. Besides, in data set [2], the selectivity ratio was over 143.

In general, EC50 refers to the concentration needed to bring the measured effect to its halfway point. In general, IC50 refers to the concentration at which inhibition is half-maximal. `COc1cccc2c(=O)c3cc(Cl)cc(C(=O)Nc4ccccn4)c3[nH]c12` registered a CC50 at 72 h in [1] of 15.8 µM. Besides, the EC50 in data set [3] worked out at 5 µM. The selectivity ratio in data set [2] was found to be 3.2. Besides, half-maximal inhibition in data set [4] (IC50) required 64.7 µM. Besides, the result in [5] was inactive.

`COc1cc(NC(=O)c2cccc3c(=O)c4cccc(OC)c4[nH]c23)cc(OC)c1OC`: the CC50 at 72 h in data set [1] was over 500 µM. Moreover, in data set [3], the EC50 was 203 µM. The selectivity ratio in [2] is over 2.5. The same molecule displayed an IC50 in [4] of 751 µM.

`COc1cccc2c(=O)c3cc(F)cc(C(=O)Nc4cc(Cl)ccn4)c3[nH]c12` returned a CC50 at 72 h in data set [1] of over 100 µM. The EC50 in data set [3] is over 100 µM. Moreover, in data set [4], the IC50 stood at 46.3 µM.

Molecule `COc1cccc2c(=O)c3cc(Cl)cc(C(=O)Nc4cccnc4)c3[nH]c12` gave a CC50 at 72 h in data set [1] of 19.3 µM. The concentration for a half-maximal effect (EC50) in [3] amounted to 0.96 µM. The selectivity ratio in data set [2] was determined as 20.1. In data set [4], this molecule registered an IC50 of 54.6 µM.

In data set [1], `COc1cccc2c(=O)c3cccc(C(=O)Nc4cccnc4)c3[nH]c12` displayed a CC50 at 72 h of over 100 µM. Besides, the outcome in [6] and in [7] was Active. The EC50 in data set [3] worked out at 3.5 µM. In addition, in [2], the selectivity ratio was over 28. The molecule also yielded an IC50 in [4] of 20.6 µM.

Broadly, the inhibition is the drop in the measured response relative to a control, in per cent. In data set [1], `COc1cccc2c(=O)c3cccc(C(=O)Nc4cc(Cl)ccn4)c3[nH]c12` displayed a CC50 at 72 h of 171 µM. Besides, the inhibition at 5.8 µM in data set [8] came to 30%. In data set [4], this molecule yielded an IC50 of 35.8 µM.

For the molecule `COc1cccc2c(=O)c3cccc(C(=O)Nc4ccccn4)c3[nH]c12`, the CC50 at 72 h in data set [1] was 2.5 µM. The EC50 in data set [3] was determined as 2.3 µM. The result in [7] was Active. Further, in data set [2], the selectivity ratio turned out to be 1.1. In data set [4], this molecule came in with an IC50 of 6.2 µM.

The molecule `COc1cccc2c(=O)c3cc(Cl)cc(C(=O)Nc4cc(Cl)ccn4)c3[nH]c12` showed a CC50 at 72 h in data set [1] of over 100 µM. Also, the IC50 in data set [9] came out at 1.1 µM; in data set [4], 1.5 µM; in data set [10] it was 1.5 µM; in [11] it was 1.1 µM. Also, the EC50 in data set [3] is over 100 µM.

As for `COc1cccc2c(=O)c3cc(F)cc(C(=O)Nc4cccnc4)c3[nH]c12`, the IC50 in data set [12] is 7.3 µM; in data set [9] it was 9.9 µM; in data set [4], 8.6 µM; in data set [10], 8.6 µM; in [11], 10.9 µM. Further, the CC50 at 72 h in data set [1] was over 1000 µM. The EC50 in data set [3] worked out at 0.98 µM; in [14], 251 µM. For the same molecule, the selectivity ratio in [2] was over 1000. For the same molecule, in data set [13], the inhibition at 10 µM was found to be 85%.

With `COc1cccc2c(=O)c3cc(F)cc(C(=O)Nc4ccccn4)c3[nH]c12`, the CC50 at 72 h in data set [1] is over 100 µM. Further, the IC50 in data set [9] was 5.1 µM; in data set [4], 4.7 µM; in data set [10], 4.7 µM; in [11] it was 6.5 µM. For the same molecule, in data set [15], the inhibition at 2.7 µM turned out to be 30%.

Regarding `NC(=O)c1ncn([C@@H]2O[C@H](CO)[C@@H](O)[C@H]2O)n1` [RIBAVIRIN], half-maximal cytotoxicity in [1] (CC50 at 72 h) was put at 1060 µM. In addition, the EC50 in data set [3] was 17.6 µM. In [2], the selectivity ratio came out at 60.2.

As to `O=C(Nc1ccncc1)c1cccc2c(=O)c3cccc(OCc4ccccc4)c3[nH]c12`, the CC50 at 72 h in data set [1] was over 100 µM. Besides, the EC50 in data set [3] is over 100 µM. In data set [4], this molecule returned an IC50 of 8 µM.
